Results reported in ChEMBL document CHEMBL1129426, “5-Lipoxygenase inhibitors: synthesis and structure-activity relationships of a series of 1-aryl-2H,4H-tetrahydro-1,2,4-triazin-3-ones” (J Med Chem, 1996).
“And” between values parts separate entries of the source, which are not always exact repeats. Equal entries are not always repeated.

test system: not listed separately; assay: T1/2 in dog (PO dose); type: ADME, organism-based; conditions: in vivo
In short: (§1)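 Dogs (n=2) given 113 or 112 µmol/kg orally. Blood sampled at various times; plasma deproteinized with methanol and quantified by reversed-phase C18 HPLC with UV detection at 260 nm, external calibration. Values are means of two animals.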

SMILES	half-life [min]
O=C1NCCN(c2ccccc2)N1	48

test system: not listed separately; assay: Cmax in rat (PO dose); type: ADME, organism-based; design: route oral; conditions: in vivo
In short: (§2)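 Rats dosed by oral gavage at 200 µmol/kg. Tail-vein blood drawn at about 1 h intervals; plasma analysed by HPLC. Mean of data from two animals.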

SMILES	Cmax [µM]
O=C1NCCN(c2ccccc2)N1	130

test system: not listed separately; assay: Cmax in dog (PO dose); conditions: in vivo

SMILES	Cmax [µM]
O=C1NCCN(c2ccccc2)N1	132

biological target: T1, Cyclooxygenase (Homo sapiens, UniProt P35354+P23219); assay: In vitro cyclooxygenase inhibitory activity against calcium ionophore (A23187) induced thromboxane formation in human whole blood; type: functional, tissue-based; conditions: not given
In short: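 Human whole blood stimulated with calcium ionophore A23187. Thromboxane measured by enzyme immunoassay. Assays in duplicate.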

SMILES	IC50 [µM]
O=C1CCN(c2ccccc2)N1 [PHENIDONE]	12

biological target: T2, Polyunsaturated fatty acid 5-lipoxygenase (Rattus norvegicus, UniProt P12527); assay: In vitro 5-lipoxygenase inhibitory activity against calcium ionophore (A23187) induced LTB4 formation in rat polymorphonuclear leukocytes; type: functional, cell-based; conditions: not given
T2 sequence (P12527 whole entry): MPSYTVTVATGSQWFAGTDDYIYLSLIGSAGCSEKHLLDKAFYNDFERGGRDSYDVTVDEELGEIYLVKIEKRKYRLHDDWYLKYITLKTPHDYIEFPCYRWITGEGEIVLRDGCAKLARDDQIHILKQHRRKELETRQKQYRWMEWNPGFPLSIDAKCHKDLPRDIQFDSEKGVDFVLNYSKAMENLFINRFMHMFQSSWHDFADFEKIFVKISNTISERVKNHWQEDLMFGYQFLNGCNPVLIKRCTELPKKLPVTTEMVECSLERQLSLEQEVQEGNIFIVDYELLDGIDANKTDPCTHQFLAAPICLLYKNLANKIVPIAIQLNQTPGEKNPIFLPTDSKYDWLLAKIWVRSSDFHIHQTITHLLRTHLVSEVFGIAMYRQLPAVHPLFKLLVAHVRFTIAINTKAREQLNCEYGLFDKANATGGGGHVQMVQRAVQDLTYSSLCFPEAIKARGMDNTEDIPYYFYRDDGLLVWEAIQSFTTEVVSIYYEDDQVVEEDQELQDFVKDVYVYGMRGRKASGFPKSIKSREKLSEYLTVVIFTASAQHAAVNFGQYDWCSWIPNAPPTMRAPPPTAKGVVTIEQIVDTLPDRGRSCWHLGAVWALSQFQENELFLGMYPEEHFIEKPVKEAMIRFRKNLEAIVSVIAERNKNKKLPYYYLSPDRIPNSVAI

SMILES	IC50 [µM]
O=C1NCCN(c2ccccc2)N1	4.6

biological target: Cyclooxygenase (Rattus norvegicus) (UniProt P35355+Q63921); assay: In vitro cyclooxygenase inhibitory activity at 100 uM against calcium ionophore (A23187) induced thromboxane formation in rat polymorphonuclear leukocytes; type: functional, cell-based; conditions: not given
In short: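 Rat polymorphonuclear leukocytes stimulated with calcium ionophore A23187; thromboxane determined by enzyme immunoassay. Duplicate assays; percent inhibition reported at highest concentration tested.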

SMILES	inhibition [%]
O=C1NCCN(c2ccccc2)N1	28

biological target: Prostaglandin G/H synthase 1 (Ovis aries) (UniProt P05979); assay: Compound at 100 uM was tested in vitro for inhibition of Prostaglandin G/H synthase sheep seminal vesicle; conditions: not given
Sequence (P05979 whole entry, looked up): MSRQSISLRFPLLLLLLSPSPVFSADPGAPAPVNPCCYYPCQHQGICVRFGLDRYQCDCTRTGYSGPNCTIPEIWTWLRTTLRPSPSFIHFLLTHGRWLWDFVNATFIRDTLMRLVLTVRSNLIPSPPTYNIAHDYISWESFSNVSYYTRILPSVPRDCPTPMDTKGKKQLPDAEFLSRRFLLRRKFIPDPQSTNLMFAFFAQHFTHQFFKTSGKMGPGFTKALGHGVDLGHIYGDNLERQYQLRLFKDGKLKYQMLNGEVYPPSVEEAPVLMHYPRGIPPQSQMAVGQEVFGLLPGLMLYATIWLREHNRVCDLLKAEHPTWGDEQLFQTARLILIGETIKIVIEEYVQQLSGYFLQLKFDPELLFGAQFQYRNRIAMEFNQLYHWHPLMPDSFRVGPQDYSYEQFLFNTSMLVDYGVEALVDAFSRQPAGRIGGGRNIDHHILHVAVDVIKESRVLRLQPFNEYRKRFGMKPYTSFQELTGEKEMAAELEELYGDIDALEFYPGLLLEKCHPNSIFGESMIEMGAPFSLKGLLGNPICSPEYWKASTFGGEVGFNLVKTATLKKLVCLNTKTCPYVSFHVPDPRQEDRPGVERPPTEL

SMILES	inhibition [%]
O=C1NCCN(c2ccccc2)N1	4

test system: not listed separately; assay: Tmax in dog (PO dose); type: ADME, organism-based, Canis lupus familiaris; conditions: in vivo; in short: as §1

SMILES	Tmax [min]
O=C1NCCN(c2ccccc2)N1	18

test system: not listed separately; assay: Tmax in rat (PO dose); type: ADME, organism-based; conditions: in vivo; in short: as §2

SMILES	Tmax [h]
O=C1NCCN(c2ccccc2)N1	1

biological target: T3, Cyclooxygenase (Rattus norvegicus, UniProt P35355+Q63921); assay: In vitro cyclooxygenase inhibitory activity against calcium ionophore (A23187) induced thromboxane formation in rat polymorphonuclear leukocytes; type: functional, cell-based; conditions: not given
T3 sequence (P35355 whole entry): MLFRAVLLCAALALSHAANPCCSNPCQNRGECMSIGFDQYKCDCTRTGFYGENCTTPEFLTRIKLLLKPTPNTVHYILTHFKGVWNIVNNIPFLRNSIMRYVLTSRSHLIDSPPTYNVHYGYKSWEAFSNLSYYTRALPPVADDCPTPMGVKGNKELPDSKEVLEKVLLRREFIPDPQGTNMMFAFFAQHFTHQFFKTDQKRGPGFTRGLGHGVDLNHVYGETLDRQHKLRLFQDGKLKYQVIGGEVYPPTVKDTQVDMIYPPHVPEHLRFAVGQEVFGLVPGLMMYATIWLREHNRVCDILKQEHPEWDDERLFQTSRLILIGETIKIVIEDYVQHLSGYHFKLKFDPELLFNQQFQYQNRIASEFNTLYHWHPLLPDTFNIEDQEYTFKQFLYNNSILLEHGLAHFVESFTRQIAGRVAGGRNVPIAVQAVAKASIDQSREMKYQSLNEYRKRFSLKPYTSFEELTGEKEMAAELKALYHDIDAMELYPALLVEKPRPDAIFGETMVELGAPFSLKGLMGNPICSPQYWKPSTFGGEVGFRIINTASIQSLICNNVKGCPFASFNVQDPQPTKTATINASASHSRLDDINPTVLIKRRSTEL
T3 sequence (Q63921 whole entry): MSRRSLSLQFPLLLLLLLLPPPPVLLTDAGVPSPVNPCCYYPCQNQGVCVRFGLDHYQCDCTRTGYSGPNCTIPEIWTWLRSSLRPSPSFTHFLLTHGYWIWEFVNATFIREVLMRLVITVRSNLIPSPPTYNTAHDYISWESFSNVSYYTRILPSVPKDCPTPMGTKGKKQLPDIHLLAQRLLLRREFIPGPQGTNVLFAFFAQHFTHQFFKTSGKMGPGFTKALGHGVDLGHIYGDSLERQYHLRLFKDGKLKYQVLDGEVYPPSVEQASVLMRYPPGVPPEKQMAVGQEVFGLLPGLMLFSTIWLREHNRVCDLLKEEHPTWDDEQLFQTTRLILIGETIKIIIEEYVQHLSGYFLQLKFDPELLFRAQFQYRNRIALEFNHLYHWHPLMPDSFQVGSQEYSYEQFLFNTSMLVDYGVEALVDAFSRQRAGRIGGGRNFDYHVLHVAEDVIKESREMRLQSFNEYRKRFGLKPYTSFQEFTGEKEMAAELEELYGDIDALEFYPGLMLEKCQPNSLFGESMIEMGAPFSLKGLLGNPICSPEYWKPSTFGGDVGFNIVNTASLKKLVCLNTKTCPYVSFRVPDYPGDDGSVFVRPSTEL
In short: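 Rat polymorphonuclear leukocytes, intact cells, stimulated with calcium ionophore A23187. Thromboxane quantified by enzyme immunoassay. Duplicate assays.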

SMILES	IC50 [µM]
O=C1CCN(c2ccccc2)N1 [PHENIDONE]	13

test system: Rattus norvegicus; assay: In vivo inhibition of rat anaphylaxis leukotriene formation from peritoneal fluids, 1 hr after an oral dose of 200 uM/Kg; type: functional; conditions: not given
In short: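 Rats given 200 µmol/kg orally 1 h before antibody-antigen challenge inducing peritoneal leukotriene biosynthesis; LTE4 in peritoneal fluid measured. Mean of eight rats; percent inhibition versus control group mean; significance by one-way ANOVA with Tukey's multiple comparison.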

SMILES	ED50 [mg/kg]
CC1CN(c2ccccc2)NC(=O)N1 (centres undefined)	13
O=C1NCCN(c2ccccc2)N1	7
Cc1cccc(N2CCNC(=O)N2)n1	17
O=C1NCCN(c2cccc(Cl)c2)N1	18
CC(C)C1CN(c2ccccc2)NC(=O)N1 (centres undefined)	59

test system: not listed separately; assay: Plasma Tmax in rat (PO dose); type: ADME, organism-based; conditions: not given; in short: as §2

SMILES	Tmax [h]
CC1CN(c2ccccc2)NC(=O)N1 (centres undefined)	2
O=C1NCCN(c2ccccc2)N1	1
Cc1cccc(N2CCNC(=O)N2)n1	1
O=C1NCCN(c2cccc(Cl)c2)N1	2
CC(C)C1CN(c2ccccc2)NC(=O)N1 (centres undefined)	2

biological target: T2, Polyunsaturated fatty acid 5-lipoxygenase; assay: Inhibition of 5-lipoxygenase catalysis in rat basophilic leukemia (RBL) cells by measuring 5-HETE product formation; type: cell-based, RBL-1; conditions: not given
In short: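 Crude 20000g supernatant from sonicated rat basophilic leukemia cells used as 5-LO source; 5-HETE product formation measured.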

SMILES	IC50 [µM]
CC1CN(c2ccccc2)NC(=O)N1 (centres undefined)	11
Cc1cccc(N2CCNC(=O)N2)n1	5.5
O=C1NCCN(c2cccc(Cl)c2)N1	5.3
CC(C)C1CN(c2ccccc2)NC(=O)N1 (centres undefined)	6.8

test system: not listed separately; assay: Cmax in cynomolgus monkey (PO dose); type: ADME, organism-based, Macaca fascicularis; design: route oral; conditions: in vivo
In short: (§3)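 Cynomolgus monkeys (n=2) dosed orally, 113 or 112 µmol/kg, as suspension in 0.2% HPMC. Plasma from serial blood samples deproteinized with 2 volumes methanol, run on C18 reversed-phase HPLC (55% acetonitrile, 10 mM acetohydroxamic acid, 8 mM triethylamine acetate, pH 6.5), UV 260 nm against external calibration curve. Mean of two animals.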

SMILES	Cmax [µM]
O=C1NCCN(c2ccccc2)N1	74

test system: not listed separately; assay: Plasma Cmax in rat (PO dose); type: ADME, organism-based; design: route oral; conditions: not given; in short: as §2

SMILES	Cmax [µM]
CC1CN(c2ccccc2)NC(=O)N1 (centres undefined)	141
Cc1cccc(N2CCNC(=O)N2)n1	99
O=C1NCCN(c2cccc(Cl)c2)N1	59
CC(C)C1CN(c2ccccc2)NC(=O)N1 (centres undefined)	48

test system: not listed separately; assay: T1/2 in cynomolgus monkey (PO dose); type: ADME, organism-based, Macaca fascicularis; conditions: in vivo; in short: as §3

SMILES	half-life [min]
O=C1NCCN(c2ccccc2)N1	60

biological target: T1, Cyclooxygenase; assay: In vitro cyclooxygenase inhibitory activity at 100 uM against calcium ionophore (A23187) induced thromboxane formation in human whole blood; type: functional, tissue-based; conditions: not given
In short: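 Human whole blood challenged with calcium ionophore A23187; thromboxane measured by enzyme immunoassay as COX readout. Duplicate assays; percent inhibition at highest tested concentration.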

SMILES	inhibition [%]
O=C1NCCN(c2ccccc2)N1	0

test system: not listed separately; assay: Tmax in cynomolgus monkey (PO dose); type: ADME, organism-based, Macaca fascicularis; conditions: in vivo; in short: as §3

SMILES	Tmax [h]
O=C1NCCN(c2ccccc2)N1	2

biological target: T4, Polyunsaturated fatty acid 5-lipoxygenase (Homo sapiens, UniProt P09917); assay: In vitro 5-lipoxygenase inhibitory activity against calcium ionophore (A23187) induced LTB4 formation in human whole blood; type: functional, tissue-based; conditions: not given
T4 sequence (P09917 whole entry): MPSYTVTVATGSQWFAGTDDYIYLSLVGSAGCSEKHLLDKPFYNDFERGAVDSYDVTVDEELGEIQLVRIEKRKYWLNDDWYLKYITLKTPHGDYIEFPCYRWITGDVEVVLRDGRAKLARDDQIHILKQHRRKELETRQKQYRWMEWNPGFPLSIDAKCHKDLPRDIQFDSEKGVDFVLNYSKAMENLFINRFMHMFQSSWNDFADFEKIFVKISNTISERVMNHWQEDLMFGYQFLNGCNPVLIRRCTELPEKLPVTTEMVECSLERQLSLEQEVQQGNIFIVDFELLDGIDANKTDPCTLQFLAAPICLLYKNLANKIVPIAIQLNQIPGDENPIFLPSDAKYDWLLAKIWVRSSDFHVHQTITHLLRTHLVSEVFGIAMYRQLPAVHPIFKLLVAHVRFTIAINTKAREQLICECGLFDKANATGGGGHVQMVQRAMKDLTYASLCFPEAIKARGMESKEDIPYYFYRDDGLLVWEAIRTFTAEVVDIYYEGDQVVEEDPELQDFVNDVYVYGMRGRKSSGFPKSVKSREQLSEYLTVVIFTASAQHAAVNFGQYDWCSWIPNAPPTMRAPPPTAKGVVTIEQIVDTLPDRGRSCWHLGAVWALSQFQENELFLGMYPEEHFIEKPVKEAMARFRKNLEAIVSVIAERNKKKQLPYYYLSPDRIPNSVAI

SMILES	IC50 [µM]
O=C1NCCN(c2ccccc2)N1	5.8

biological target: T4, Polyunsaturated fatty acid 5-lipoxygenase; assay: In vitro 5-lipoxygenase inhibitory activity against calcium ionophore (A23187) induced LTB4 formation in human whole blood.; conditions: not given

SMILES	IC50
CC1CN(c2ccccc2)NC(=O)N1 (centres undefined)	5.8 µM
O=C1NCCN(c2ccccc2)N1	5.8 µM and 9.2 µM
Cc1cccc(N2CCNC(=O)N2)n1	7.9 µM
O=C1NCCN(c2cccc(Cl)c2)N1	2.1 µM
CC(C)C1CN(c2ccccc2)NC(=O)N1 (centres undefined)	20 µM

biological target: Prostaglandin G/H synthase 1 (Ovis aries) (UniProt P05979); assay: Compound was tested in vitro for inhibition of Prostaglandin G/H synthase sheep seminal vesicle; conditions: not given

SMILES	IC50 [µM]
O=C1CCN(c2ccccc2)N1 [PHENIDONE]	94
